Data published in ChEMBL document CHEMBL2034829, “Truncated phosphonated C-1'-branched N,O-nucleosides: a new class of antiviral agents” (Bioorg Med Chem, 2012).
Calls of active or inactive are those of the source. The rule behind the calls is not given here.

Legend:
[1] = test system: Human immunodeficiency virus 1; assay: Antiviral activity against HIV1 infected in CEM cells after 72 hrs by GFP reporter gene assay; format: functional, organism-based; settings: for IC50: Human immunodeficiency virus 1, CCRF-CEM; for Activity: CCRF-CEM
Summary of the method: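 CEM T cells carrying an HIV-1 LTR-driven GFP plasmid; 5 × 10^5 cells infected 2 h in 100 µl with supernatant of chronically HIV-infected H9 cells (20 ng/mL p24 equivalent) with compounds at 1000, 100, 10, 1 µM; medium then added, 72 h culture; inhibition scored by GFP expression; IC50 = concentration inhibiting 50% infection; zidovudine internal positive control.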

[2] = test system: Human T-cell leukemia virus type I; assay: Antiviral activity against HTLV1 infected in PBMC assessed as decrease in viral core protein p19 production; format: functional, organism-based
Summary of the method: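 PBMC co-cultivated with a chronically HTLV-1-infected cell line, with test compounds present; infection measured as production of viral core protein p19.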

[3] = Cytotoxicity against human MOLT3 cells by MTS assay; format: cell-based; settings: MOLT-3 cells
Summary of the method: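 MOLT-3 cells (1 × 10^4) seeded with or without compounds at 1000 to 1 µM. Metabolic activity read colorimetrically as MTS formazan formation. CC50 is the concentration giving 50% inhibition of metabolic activity.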

[4] = Selectivity index, ratio of CC50 for human MOLT3 cells to IC50 for HIV1; format: functional, MOLT-3
Summary of the method: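 SI = CC50/IC50. CC50 from MTS formazan colorimetric assay: 1 × 10^4 MOLT-3 cells with or without compounds at 1000 to 1 µM, concentration reducing metabolic activity 50%. IC50 from CEM-GFP HIV-1 infection (2 h exposure with compounds at 1000–1 µM, 72 h culture, GFP read-out).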

[5] = Ratio of compound CC50 to AZT CC50 for human MOLT3 cells; format: cell-based; settings: MOLT-3 cells
[6] = test system: Human immunodeficiency virus 1; assay: Ratio of AZT IC50 to compound IC50 for HIV1; format: functional

| Compound | IC50 [1] | Activity [2] | CC50 [3] | Ratio CC50/IC50 [4] | selectivity ratio [5] | Ratio IC50 [6] | Activity [1] |
| --- | --- | --- | --- | --- | --- | --- | --- |
| CCOC(=O)[C@@]1(n2ccc(NC(C)=O)nc2=O)C[C@H](P(=O)(OCC)OCC)N(C)O1 (racemic) | > 1000 µM | inactive | > 1000 µM | – | – | – | – |
| CCOC(=O)[C@@]1(n2ccc(=O)[nH]c2=O)C[C@H](P(=O)(OCC)OCC)N(C)O1 (racemic) | 132 µM | inactive | > 1000 µM | 7.57 | 83 | 28 | – |
| CCOC(=O)[C@]1(n2ccc(=O)[nH]c2=O)C[C@H](P(=O)(OCC)OCC)N(C)O1 (relative stereo) | – | inactive | – | – | – | – | inactive |
| CCOC(=O)[C@@]1(n2cc(F)c(=O)[nH]c2=O)C[C@H](P(=O)(OCC)OCC)N(C)O1 (racemic) | 220 µM | inactive | > 1000 µM | 4.5 | 83 | 28 | – |
| CCOC(=O)[C@]1(n2cc(F)c(=O)[nH]c2=O)C[C@H](P(=O)(OCC)OCC)N(C)O1 (racemic) | – | inactive | – | – | – | – | inactive |
| CCOC(=O)[C@]1(n2ccc(NC(C)=O)nc2=O)C[C@H](P(=O)(OCC)OCC)N(C)O1 (racemic) | – | inactive | – | – | – | – | inactive |
| CCOC(=O)[C@@]1(n2ccc(N)nc2=O)C[C@H](P(=O)(OCC)OCC)N(C)O1 (racemic) | 180 µM | inactive | > 1000 µM | 7.02 | – | – | – |
| Cc1cn([C@H]2C[C@H](N=[N+]=[N-])[C@@H](CO)O2)c(=O)[nH]c1=O [ZIDOVUDINE] | 7.7 µM | – | 12.1 µM | 1.57 | – | – | – |
| CCOC(=O)[C@]1(n2cc(C)c(=O)[nH]c2=O)C[C@H](P(=O)(OCC)OCC)N(C)O1 (racemic) | – | inactive | – | – | – | – | inactive |
| CCOC(=O)[C@@]1(n2cc(C)c(=O)[nH]c2=O)C[C@H](P(=O)(OCC)OCC)N(C)O1 (racemic) | > 1000 µM | inactive | > 1000 µM | – | – | – | – |
